Results reported in ChEMBL document CHEMBL2390837, “Synthesis, cytotoxic activity and DNA-interaction studies of novel anthraquinone-thiosemicarbazones with tautomerizable methylene group” (Eur J Med Chem, 2013).
Activity calls are given as the source filed them. No cut-off for these calls is given here.

Columns and labels:
HeLa [1] = assay: Cell cycle arrest in human HeLa cells assessed as accumulation at subG1 phase at IC50 after 24 hrs by propidium iodide staining-based FACS flow cytometric analysis (reference value: 9.10%); assay type: functional
HeLa [2] = assay: Cell cycle arrest in human HeLa cells assessed as accumulation at subG1 phase after 24 hrs by propidium iodide staining-based FACS flow cytometric analysis; assay type: functional
Escherichia coli [3] = assay: Induction of Escherichia coli XL1 blue pUC18 DNA cleavage assessed as conversion of supercoiled DNA to relaxed circular DNA at 1:2 compound to iron molar ratio after 90 mins by agarose gel electrophoresis in presence of Fe2+
Outline: (§1)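 AQ-thiosemicarbazone (4 μL of 10 mM) preincubated 60 min at 37 °C in bicarbonate buffer with 2 μL of FeSO₄ or FeCl₃ (20 mM or 40 mM stock). pUC18 (2 μL) then added and incubated a further 90 min. Products run on 1% agarose in TAE at 80 V and stained with ethidium bromide (0.5 µg/mL).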

Escherichia coli [4] = assay: Induction of Escherichia coli XL1 blue pUC18 DNA cleavage assessed as conversion of supercoiled DNA to relaxed circular DNA at 2 mM after 90 mins by agarose gel electrophoresis
Outline: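 Supercoiled pUC18 (262 ng, from E. coli XL1 blue) incubated with 2 mM compound in 20 μL of 40 mM bicarbonate buffer pH 8.4 at 37 °C for 90 min. Reaction stopped with loading buffer. Analyzed on 1% agarose in TAE pH 8.24 at 80 V and stained with ethidium bromide (0.5 µg/mL).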

MDA-MB-453 = assay: Cytotoxicity against human MDA-MB-453 cells after 72 hrs by MTT assay; assay type: functional, cell-based; details: MDA-MB-453, 72 h
Outline: (§2)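 Cells seeded in 96-well plates: HeLa 2000, MDA-MB-361 7000, MDA-MB-453 3000, K562, A549 and MRC-5 5000 per well. Compounds added at 5–100 μM (final), DMSO ≤0.5%, in RPMI-1640 with 10% FBS. Added after 24 h, except K562 at 2 h after seeding. Exposure 72 h, then MTT 4 h at 37 °C, SDS solubilization, A570 read. IC50 is the mean ± SD of three independent experiments.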

HeLa [5] = assay: Cell cycle arrest in human HeLa cells assessed as accumulation at G2/M phase at 2 times IC50 after 24 hrs by propidium iodide staining-based FACS flow cytometric analysis (reference value: 21.66%); assay type: functional
HeLa [6] = assay: Cell cycle arrest in human HeLa cells assessed as accumulation at G1 phase at 2 times IC50 after 24 hrs by propidium iodide staining-based FACS flow cytometric analysis (reference value: 51.97%); assay type: functional
DNA = assay: Binding affinity to calf thymus DNA at 20 to 80 uM after 1.5 hrs by UV-vis spectrophotometric analysis; assay type: nucleic-acid assay; details: Bos taurus
Outline: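 UV–Vis spectra (200–800 nm, 1 cm cells) of compound at 20, 40, 60 or 80 μM, with or without 0.12 mM CT-DNA. CT-DNA was dissolved in 10 mM Tris-HCl pH 7.9. Mixtures were in 40 mM bicarbonate buffer pH 8.4, incubated 1.5 h at 37 °C with occasional vortexing.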

Escherichia coli [7] = assay: Induction of Escherichia coli XL1 blue pUC18 DNA cleavage assessed as conversion of supercoiled DNA to relaxed circular DNA at 1:2 compound to iron molar ratio after 90 mins by agarose gel electrophoresis in presence of Fe3+; outline: as §1
MDA-MB-361 = assay: Cytotoxicity against human MDA-MB-361 cells after 72 hrs by MTT assay; assay type: functional, cell-based; details: MDA-MB-361, 72 h; outline: as §2
HeLa [8] = assay: Cell cycle arrest in human HeLa cells assessed as accumulation at subG1 phase at 2 times IC50 after 24 hrs by propidium iodide staining-based FACS flow cytometric analysis (reference value: 9.10%); assay type: functional
[9] = test system: Radical scavenging activity; assay: Antioxidant activity assessed as DPPH radical scavenging activity after 30 mins by spectrophotometric analysis; assay type: functional
Outline: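 Test solutions at 8–1000 μM in methanol mixed 1:1 by volume with 200 μM DPPH in methanol, kept 30 min in the dark at room temperature. Absorbance read at 517 nm against blanks without DPPH. Percent scavenging = (A_DPPH − A_sample)/A_DPPH × 100. IC50 (concentration halving DPPH absorbance) read from a plot of % versus concentration. Ascorbic acid and BHT used as standards.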

Escherichia coli [10] = assay: Induction of Escherichia coli XL1 blue pUC18 DNA cleavage assessed as conversion of supercoiled DNA to relaxed circular DNA at 1:1 compound to iron molar ratio after 90 mins by agarose gel electrophoresis in presence of Fe3+; outline: as §1
HeLa [11] = assay: Cell cycle arrest in human HeLa cells assessed as accumulation at S phase at 2 times IC50 after 24 hrs by propidium iodide staining-based FACS flow cytometric analysis (reference value: 16.22%); assay type: functional
HeLa [12] = assay: Induction of apoptosis in human HeLa cells at IC90 after 24 hrs by propidium iodide staining-based FACS flow cytometric analysis in presence of caspase-3 inhibitor Z-DEVD-FMK; assay type: functional, cell-based
HeLa [13] = assay: Cytotoxicity against human HeLa cells after 72 hrs by MTT assay; assay type: functional, cell-based; outline: as §2
HeLa [14] = assay: Cell cycle arrest in human HeLa cells assessed as accumulation at G2/M phase at IC50 after 24 hrs by propidium iodide staining-based FACS flow cytometric analysis (reference value: 21.66%); assay type: functional
HeLa [15] = assay: Cell cycle arrest in human HeLa cells assessed as accumulation at S phase at IC50 after 24 hrs by propidium iodide staining-based FACS flow cytometric analysis (reference value: 16.22%); assay type: functional
HeLa [16] = assay: Cell cycle arrest in human HeLa cells assessed as accumulation at G1 phase at IC50 after 24 hrs by propidium iodide staining-based FACS flow cytometric analysis (reference value: 51.97%); assay type: functional
MRC5 = assay: Cytotoxicity against human MRC5 cells after 72 hrs by MTT assay; assay type: cell-based; details: MRC5, 72 h; outline: as §2
HeLa [17] = assay: Induction of apoptosis in human HeLa cells at IC90 after 24 hrs by propidium iodide staining-based FACS flow cytometric analysis in presence of caspase-9 inhibitor Z-LEHD-FMK; assay type: functional, cell-based
HeLa [18] = assay: Induction of apoptosis in human HeLa cells at IC90 after 24 hrs by propidium iodide staining-based FACS flow cytometric analysis in presence of caspase-8 inhibitor Z-IETD-FMK; assay type: functional, cell-based
A549 = assay: Cytotoxicity against human A549 cells after 72 hrs by MTT assay; assay type: functional, cell-based; details: A549, 72 h; outline: as §2
Escherichia coli [19] = assay: Induction of Escherichia coli XL1 blue pUC18 DNA cleavage assessed as conversion of supercoiled DNA to relaxed circular DNA at 1:1 compound to iron molar ratio after 90 mins by agarose gel electrophoresis in presence of Fe2+; outline: as §1
K562 = assay: Cytotoxicity against human K562 cells after 72 hrs by MTT assay; assay type: functional, cell-based; details: K562, 72 h; outline: as §2

In the case of `CCCCCCNC(=S)N/N=C(/CC(=O)c1cccc2c1C(=O)c1ccccc1C2=O)C(=O)OCC`, the Activity (HeLa [1]) is reported as 25.02%, the Activity (HeLa [2]) is reported as “Dose-dependent effect” and the Activity (Escherichia coli [3]) is reported as “Active”. For the same compound, the Activity (Escherichia coli [4]) was “inactive”, the IC50 (MDA-MB-453) was 19.6 µM and the Activity (HeLa [5]) was 3.84%. For the same compound, the Activity (HeLa [6]) was 36.66%, the Activity (DNA) was “Active” and the Activity (Escherichia coli [7]) was “inactive”. The IC50 (MDA-MB-361) was 4.45 µM, the Activity (HeLa [8]) was 37.32% and the IC50 [9] was 26.1 µM. For the same compound, the Activity (Escherichia coli [10]) was “inactive”, the Activity (HeLa [11]) was 17.17% and the Activity (HeLa [12]) was “Active”. The IC50 (HeLa [13]) was 7.66 µM, the Activity (HeLa [14]) was 19.83% and the Activity (HeLa [15]) was 14.62%. The Activity (HeLa [16]) was 37.89%, the IC50 (MRC5) was 42.1 µM and the Activity (HeLa [17]) was “Active”. For the same compound, the Activity (HeLa [18]) was “Active”, the IC50 (A549) was 43.6 µM and the Activity (Escherichia coli [19]) was “inactive”. For the same compound, the IC50 (K562) was 5.86 µM.
